For 13 compounds, MIC90 results are on record in ChEMBL document CHEMBL2150981, “Discovery and optimization of benzotriazine di-N-oxides targeting replicating and nonreplicating Mycobacterium tuberculosis” (J Med Chem, 2012).

Values after ≈ are worked out from the molar mass of the structure shown. A value given as a limit tells only on which side of the number the result lay.

Type in all cases: functional
In test [1] the test system is Mycobacterium tuberculosis. The experiment in a line: Antitubercular activity against streptomycin-resistant Mycobacterium tuberculosis ATCC 35820 after 5 days by resazurin-based microplate assay. The conditions noted are these: ATCC 35820, 120 h. A digest of the protocol:
(§1)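 Mid-log cultures grown in 7H9 with glycerol, Tween-80 and ADC. Compounds in DMSO were tested two-fold from […] against ~10^5 CFU/mL, 37°C for 5 d. Resazurin was then added for a further 2 d, and fluorescence read at ex 530/em 590 with visual confirmation. MIC was the lowest concentration inhibiting 90% of growth. Final DMSO 0.625%; two-fold variation taken as assay error.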
A general note: Alamar Blue is a resazurin reagent that responds to reducing activity.

The test system of test [2] is Mycobacterium tuberculosis. Kind of test: Antitubercular activity against isoniazid-resistant Mycobacterium tuberculosis ATCC 35822 after 5 days by resazurin-based microplate assay. The conditions noted are these: ATCC 35822, 120 h. An outline of the steps: as §1
Test [3] deals with Mycobacterium tuberculosis. The experiment in a line: Antitubercular activity against kanamycin-resistant Mycobacterium tuberculosis ATCC 35827 after 5 days by resazurin-based microplate assay. The conditions noted are these: ATCC 35827, 120 h. A digest of the protocol:
as §1

Test [4] deals with Mycobacterium tuberculosis. Kind of test: Antitubercular activity against ethionamide-resistant Mycobacterium tuberculosis ATCC 35830 after 5 days by resazurin-based microplate assay. As to conditions: ATCC 35830, 120 h. A digest of the protocol: as §1
Test [5] concerns Mycobacterium tuberculosis. Kind of test: Antitubercular activity against ethambutol-resistant Mycobacterium tuberculosis ATCC 35837 after 5 days by resazurin-based microplate assay. As to conditions: ATCC 35837, 120 h. An outline of the steps:
as §1

For `CCNc1n[n+]([O-])c2cccc(C)c2[n+]1[O-]`, the MIC90 in test [1] is 0.16 µg/mL (≈ 0.727 µM); in test [2], 0.62 µg/mL (≈ 2.82 µM); in test [3], 0.62 µg/mL (≈ 2.82 µM); in test [4] it was 0.31 µg/mL (≈ 1.41 µM); in test [5] it was 0.62 µg/mL (≈ 2.82 µM).
`CCNc1n[n+]([O-])c2ccccc2[n+]1[O-]`: the MIC90 in test [1], in test [2], in test [3], in test [4] and in test [5] was 1.2 µg/mL (≈ 5.82 µM) throughout.
For `CCNc1n[n+]([O-])c2cc3c(cc2[n+]1[O-])CCC3`, the MIC90 in test [1] stood at 0.63 µg/mL (≈ 2.56 µM); in test [2], 1.2 µg/mL (≈ 4.87 µM); in test [3], 1.2 µg/mL (≈ 4.87 µM); in test [4], 1.2 µg/mL (≈ 4.87 µM); in test [5] it was 1.2 µg/mL (≈ 4.87 µM).
For the compound `CC(C)(C)Nc1n[n+]([O-])c2ccccc2[n+]1[O-]`, the MIC90 is 1.2 µg/mL (≈ 5.12 µM) in test [1]; 2.5 µg/mL (≈ 10.7 µM) in test [2]; 2.5 µg/mL (≈ 10.7 µM) in test [3]; 1.2 µg/mL (≈ 5.12 µM) in test [4]; 2.5 µg/mL (≈ 10.7 µM) in test [5].
In the case of `CCNc1n[n+]([O-])c2cc(C)c(OC)cc2[n+]1[O-]`, the MIC90 in test [1], in test [2], in test [3], in test [4] and in test [5] was 1.2 µg/mL (≈ 4.8 µM) each time.
Turning to `CC1CCCCN1c1n[n+]([O-])c2cc3c(cc2[n+]1[O-])CCC3` (stereo not given), the MIC90 in test [1] amounted to 0.31 µg/mL (≈ 1.03 µM); in test [2], 0.31 µg/mL (≈ 1.03 µM); in test [3], 0.62 µg/mL (≈ 2.06 µM); in test [4], 0.31 µg/mL (≈ 1.03 µM); in test [5], 0.62 µg/mL (≈ 2.06 µM).
On to `[O-][n+]1nc(N2CCCC2)[n+]([O-])c2cc3c(cc21)CCC3`, for which the MIC90 in test [1] turned out to be 0.16 µg/mL (≈ 0.588 µM); in test [2], 0.31 µg/mL (≈ 1.14 µM); in test [3] it was 0.63 µg/mL (≈ 2.31 µM); in test [4], 0.62 µg/mL (≈ 2.28 µM); in test [5], 0.62 µg/mL (≈ 2.28 µM).
Take `CN(Cc1ccccc1)c1n[n+]([O-])c2cc3c(cc2[n+]1[O-])CCC3`: the MIC90 is less than 0.07 µg/mL in test [1]; less than 0.07 µg/mL in test [2]; 0.15 µg/mL (≈ 0.465 µM) in test [3]; 0.07 µg/mL (≈ 0.217 µM) in test [4]; 0.15 µg/mL (≈ 0.465 µM) in test [5].
For `CN(C)c1n[n+]([O-])c2cc3c(cc2[n+]1[O-])CCC3`, the MIC90 is less than 0.07 µg/mL in test [1]; less than 0.07 µg/mL in test [2]; 0.31 µg/mL (≈ 1.26 µM) in test [3]; 0.15 µg/mL (≈ 0.609 µM) in test [4]; 0.31 µg/mL (≈ 1.26 µM) in test [5].
For the compound `[O-][n+]1nc(N2CCCCC2)[n+]([O-])c2cc3c(cc21)CCC3`, the MIC90 in test [1] was 0.15 µg/mL (≈ 0.524 µM); in test [2], 0.15 µg/mL (≈ 0.524 µM); in test [3] it was 0.31 µg/mL (≈ 1.08 µM); in test [4], 0.31 µg/mL (≈ 1.08 µM); in test [5], 0.31 µg/mL (≈ 1.08 µM).
Take `[O-][n+]1nc(N2CCCC2)[n+]([O-])c2ccccc21`: the MIC90 was 0.02 µg/mL (≈ 0.0861 µM) in test [1]; 0.31 µg/mL (≈ 1.33 µM) in test [2]; 0.31 µg/mL (≈ 1.33 µM) in test [3]; 0.31 µg/mL (≈ 1.33 µM) in test [4]; 0.31 µg/mL (≈ 1.33 µM) in test [5].
For `[O-][n+]1nc(NC2CCC2)[n+]([O-])c2cc3c(cc21)CCC3`, the MIC90 in test [1] was 0.31 µg/mL (≈ 1.14 µM); in test [2], 1.2 µg/mL (≈ 4.41 µM); in test [3], 1.2 µg/mL (≈ 4.41 µM); in test [4], 0.62 µg/mL (≈ 2.28 µM); in test [5] it was 0.62 µg/mL (≈ 2.28 µM).
As for `CN(CCc1ccccc1)c1n[n+]([O-])c2cc3c(cc2[n+]1[O-])CCC3`, the MIC90 in test [1] was less than 0.07 µg/mL; in test [2] it was 0.07 µg/mL (≈ 0.208 µM); in test [3], 0.15 µg/mL (≈ 0.446 µM); in test [4], 0.15 µg/mL (≈ 0.446 µM); in test [5] it was 0.31 µg/mL (≈ 0.922 µM).

What is called MIC90 is the lowest concentration that inhibits either 90% of growth or 90% of the strains tested, depending on the study. Lower therefore signals greater potency.
